{"source": "paper PMC3184254", "about": "(Nature Chemical Biology, 2011)", "key": {"[1]": {"target": "SUV39H2 (Homo sapiens, UniProt Q9H5I1)", "sequence (Q9H5I1 whole entry, species assumed)": "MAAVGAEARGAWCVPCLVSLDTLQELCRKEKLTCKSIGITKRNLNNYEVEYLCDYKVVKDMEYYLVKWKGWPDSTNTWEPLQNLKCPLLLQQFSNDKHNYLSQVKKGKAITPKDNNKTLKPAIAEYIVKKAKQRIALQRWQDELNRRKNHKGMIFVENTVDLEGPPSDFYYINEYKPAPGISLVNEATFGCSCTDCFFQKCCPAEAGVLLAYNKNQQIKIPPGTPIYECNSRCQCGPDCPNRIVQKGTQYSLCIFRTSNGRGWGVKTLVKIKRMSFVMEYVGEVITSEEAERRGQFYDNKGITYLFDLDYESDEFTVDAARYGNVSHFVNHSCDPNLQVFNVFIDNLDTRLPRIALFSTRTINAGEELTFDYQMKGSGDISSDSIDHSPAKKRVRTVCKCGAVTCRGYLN", "assay": "SAHH-coupled assay, SUV39H2", "assay_type": "biochemical", "procedure,_shortened": "(§1)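 A fluorescence-based coupled assay used S-adenosyl-L-homocysteine hydrolase to follow conversion of cofactor SAM to SAH by the methyltransferase. IC50 values are the average of at least two separate experiments.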"}, "[2]": {"target": "T1, SETD7 (Homo sapiens, UniProt Q8WTS6)", "T1 sequence (Q8WTS6 1-366)": "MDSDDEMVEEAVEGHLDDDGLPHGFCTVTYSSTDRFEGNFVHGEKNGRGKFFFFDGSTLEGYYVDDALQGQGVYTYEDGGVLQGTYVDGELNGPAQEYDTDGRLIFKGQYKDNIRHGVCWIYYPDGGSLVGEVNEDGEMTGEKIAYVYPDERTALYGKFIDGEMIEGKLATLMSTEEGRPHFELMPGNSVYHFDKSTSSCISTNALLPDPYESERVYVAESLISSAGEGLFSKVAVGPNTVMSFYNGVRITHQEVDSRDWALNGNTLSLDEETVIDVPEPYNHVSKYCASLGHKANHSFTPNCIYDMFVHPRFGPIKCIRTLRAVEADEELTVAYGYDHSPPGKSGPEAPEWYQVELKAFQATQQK", "assay": "SAHH-coupled assay, SETD7", "assay_type": "biochemical", "procedure,_shortened": "as §1"}, "[3]": {"target": "EZH2 (Homo sapiens, UniProt Q15910)", "sequence (Q15910 whole entry, species assumed)": "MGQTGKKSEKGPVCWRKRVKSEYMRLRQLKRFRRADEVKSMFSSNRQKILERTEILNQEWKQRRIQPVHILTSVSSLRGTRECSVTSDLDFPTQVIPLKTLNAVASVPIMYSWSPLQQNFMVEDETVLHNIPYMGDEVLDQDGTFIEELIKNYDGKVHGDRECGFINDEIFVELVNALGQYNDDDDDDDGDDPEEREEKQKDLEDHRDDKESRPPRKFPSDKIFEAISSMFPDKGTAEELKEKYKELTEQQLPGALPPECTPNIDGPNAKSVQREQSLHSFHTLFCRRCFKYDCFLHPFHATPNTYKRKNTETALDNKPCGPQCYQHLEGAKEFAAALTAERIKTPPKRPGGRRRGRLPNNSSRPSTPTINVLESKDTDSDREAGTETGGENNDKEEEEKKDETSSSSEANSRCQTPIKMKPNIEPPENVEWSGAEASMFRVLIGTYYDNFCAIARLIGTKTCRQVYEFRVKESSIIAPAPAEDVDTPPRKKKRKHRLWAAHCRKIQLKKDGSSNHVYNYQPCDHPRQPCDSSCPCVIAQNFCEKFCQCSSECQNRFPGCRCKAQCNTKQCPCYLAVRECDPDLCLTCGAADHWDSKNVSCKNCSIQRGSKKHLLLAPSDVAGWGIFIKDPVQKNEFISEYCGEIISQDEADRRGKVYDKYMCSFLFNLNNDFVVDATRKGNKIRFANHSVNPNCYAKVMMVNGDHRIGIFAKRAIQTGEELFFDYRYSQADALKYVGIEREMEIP", "sequence (O75530 whole entry partner, species assumed)": "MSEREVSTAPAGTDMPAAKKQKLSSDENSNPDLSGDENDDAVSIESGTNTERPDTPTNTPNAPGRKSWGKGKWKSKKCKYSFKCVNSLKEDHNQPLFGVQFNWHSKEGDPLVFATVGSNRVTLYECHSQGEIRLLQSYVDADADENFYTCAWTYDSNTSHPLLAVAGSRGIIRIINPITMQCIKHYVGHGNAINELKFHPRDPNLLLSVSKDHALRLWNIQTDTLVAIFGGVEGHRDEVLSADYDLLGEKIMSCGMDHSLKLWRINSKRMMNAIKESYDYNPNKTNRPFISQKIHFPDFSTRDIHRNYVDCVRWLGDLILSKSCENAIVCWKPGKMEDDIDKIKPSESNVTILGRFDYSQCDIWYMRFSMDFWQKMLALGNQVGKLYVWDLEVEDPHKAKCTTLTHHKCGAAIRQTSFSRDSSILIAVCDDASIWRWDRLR", "sequence (Q15022 whole entry partner, species assumed)": "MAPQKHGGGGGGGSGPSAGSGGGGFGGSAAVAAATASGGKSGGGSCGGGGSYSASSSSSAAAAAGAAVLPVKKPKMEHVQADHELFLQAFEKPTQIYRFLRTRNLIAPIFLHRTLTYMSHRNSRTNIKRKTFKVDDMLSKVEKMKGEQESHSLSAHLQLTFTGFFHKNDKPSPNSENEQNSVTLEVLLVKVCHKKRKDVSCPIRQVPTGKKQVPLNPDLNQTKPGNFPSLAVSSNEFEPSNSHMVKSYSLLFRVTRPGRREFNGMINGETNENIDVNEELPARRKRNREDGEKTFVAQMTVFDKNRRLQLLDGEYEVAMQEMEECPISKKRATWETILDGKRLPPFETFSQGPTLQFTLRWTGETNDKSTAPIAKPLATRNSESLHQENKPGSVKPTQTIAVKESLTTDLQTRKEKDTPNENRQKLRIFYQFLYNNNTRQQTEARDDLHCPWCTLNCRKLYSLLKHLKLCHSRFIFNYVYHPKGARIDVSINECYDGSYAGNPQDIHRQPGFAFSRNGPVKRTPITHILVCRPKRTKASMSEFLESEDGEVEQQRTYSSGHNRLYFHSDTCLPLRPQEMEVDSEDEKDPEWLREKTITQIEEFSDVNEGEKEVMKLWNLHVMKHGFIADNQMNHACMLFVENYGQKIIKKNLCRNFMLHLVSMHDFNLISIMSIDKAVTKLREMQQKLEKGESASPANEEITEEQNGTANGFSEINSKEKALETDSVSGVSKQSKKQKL", "sequence (Q09028 whole entry partner, species assumed)": "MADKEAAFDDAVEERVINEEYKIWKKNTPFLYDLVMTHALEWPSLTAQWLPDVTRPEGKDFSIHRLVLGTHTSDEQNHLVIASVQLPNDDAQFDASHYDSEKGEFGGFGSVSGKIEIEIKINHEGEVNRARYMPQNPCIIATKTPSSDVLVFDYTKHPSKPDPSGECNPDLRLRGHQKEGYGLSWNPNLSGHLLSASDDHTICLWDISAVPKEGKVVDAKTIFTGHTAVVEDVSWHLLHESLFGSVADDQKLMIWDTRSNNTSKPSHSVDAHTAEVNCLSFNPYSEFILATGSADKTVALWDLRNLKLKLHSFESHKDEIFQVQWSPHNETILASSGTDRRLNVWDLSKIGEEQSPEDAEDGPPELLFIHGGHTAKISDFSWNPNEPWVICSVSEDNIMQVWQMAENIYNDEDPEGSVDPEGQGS", "sequence (Q6ZN18 whole entry partner, species assumed)": "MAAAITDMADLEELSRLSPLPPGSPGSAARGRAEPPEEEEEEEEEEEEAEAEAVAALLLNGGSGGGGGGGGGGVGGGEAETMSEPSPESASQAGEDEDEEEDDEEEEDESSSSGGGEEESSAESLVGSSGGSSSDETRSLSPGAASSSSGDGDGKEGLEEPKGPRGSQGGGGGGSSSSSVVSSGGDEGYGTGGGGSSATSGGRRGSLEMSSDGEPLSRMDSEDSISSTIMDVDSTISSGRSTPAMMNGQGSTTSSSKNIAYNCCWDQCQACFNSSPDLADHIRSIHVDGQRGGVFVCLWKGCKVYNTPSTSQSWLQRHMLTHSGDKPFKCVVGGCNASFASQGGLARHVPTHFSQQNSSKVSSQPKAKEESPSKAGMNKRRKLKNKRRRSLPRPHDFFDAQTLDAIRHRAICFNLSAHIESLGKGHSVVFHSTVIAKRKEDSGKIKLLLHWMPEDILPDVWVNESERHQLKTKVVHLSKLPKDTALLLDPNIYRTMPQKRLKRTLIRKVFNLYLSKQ", "assay": "BPS Bioscience assay, EZH2", "assay_type": "biochemical"}, "[4]": {"target": "T2, SETD8 (Homo sapiens, UniProt Q9NQR1)", "T2 sequence (Q9NQR1 1-393)": "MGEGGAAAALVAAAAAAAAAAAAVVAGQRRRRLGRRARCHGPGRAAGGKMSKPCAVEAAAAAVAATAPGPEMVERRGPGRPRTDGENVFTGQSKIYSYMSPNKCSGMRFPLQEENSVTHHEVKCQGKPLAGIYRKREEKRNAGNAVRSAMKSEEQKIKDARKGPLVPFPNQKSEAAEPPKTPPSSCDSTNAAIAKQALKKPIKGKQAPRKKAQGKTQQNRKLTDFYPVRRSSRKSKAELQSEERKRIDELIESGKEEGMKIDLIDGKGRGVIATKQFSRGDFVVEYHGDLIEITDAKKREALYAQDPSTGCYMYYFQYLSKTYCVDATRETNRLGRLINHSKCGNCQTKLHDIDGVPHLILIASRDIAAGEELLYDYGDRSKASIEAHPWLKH", "assay": "SAHH-coupled assay, SETD8", "assay_type": "biochemical", "procedure,_shortened": "as §1"}, "[5]": {"target": "JMJD2E (Homo sapiens, UniProt B2RXH2)", "sequence (B2RXH2 whole entry)": "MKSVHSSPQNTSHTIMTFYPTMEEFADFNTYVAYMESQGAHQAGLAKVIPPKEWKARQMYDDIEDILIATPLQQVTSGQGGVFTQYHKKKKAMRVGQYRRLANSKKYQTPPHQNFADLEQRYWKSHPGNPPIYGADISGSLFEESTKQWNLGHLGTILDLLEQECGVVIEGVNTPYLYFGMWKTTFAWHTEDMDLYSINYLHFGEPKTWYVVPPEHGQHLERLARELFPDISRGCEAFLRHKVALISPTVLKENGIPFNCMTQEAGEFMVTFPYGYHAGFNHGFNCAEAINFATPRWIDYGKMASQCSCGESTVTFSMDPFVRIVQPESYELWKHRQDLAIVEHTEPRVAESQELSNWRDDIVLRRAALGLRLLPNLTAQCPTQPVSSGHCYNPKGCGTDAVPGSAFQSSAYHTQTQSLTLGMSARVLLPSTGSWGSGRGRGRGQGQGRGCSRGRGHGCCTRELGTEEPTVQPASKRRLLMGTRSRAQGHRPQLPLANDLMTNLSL", "assay": "Alphascreen assay, JMJD2E", "assay_type": "biochemical"}, "[6]": {"tested_on": "26 out of 29 targets in the Ricerca Selectivity Panel", "assay": "Ricerca Selectivity Panel", "assay_type": "binding", "details": "at 1 μM"}, "[7]": {"target": "muscarinic M2 receptor (Homo sapiens, UniProt P08172)", "assay": "Ricerca Selectivity Panel, muscarinic M2", "assay_type": "binding"}, "[8]": {"target": "adrenergic α1A receptor (Rattus norvegicus, UniProt P43140)", "sequence (P43140 whole entry)": "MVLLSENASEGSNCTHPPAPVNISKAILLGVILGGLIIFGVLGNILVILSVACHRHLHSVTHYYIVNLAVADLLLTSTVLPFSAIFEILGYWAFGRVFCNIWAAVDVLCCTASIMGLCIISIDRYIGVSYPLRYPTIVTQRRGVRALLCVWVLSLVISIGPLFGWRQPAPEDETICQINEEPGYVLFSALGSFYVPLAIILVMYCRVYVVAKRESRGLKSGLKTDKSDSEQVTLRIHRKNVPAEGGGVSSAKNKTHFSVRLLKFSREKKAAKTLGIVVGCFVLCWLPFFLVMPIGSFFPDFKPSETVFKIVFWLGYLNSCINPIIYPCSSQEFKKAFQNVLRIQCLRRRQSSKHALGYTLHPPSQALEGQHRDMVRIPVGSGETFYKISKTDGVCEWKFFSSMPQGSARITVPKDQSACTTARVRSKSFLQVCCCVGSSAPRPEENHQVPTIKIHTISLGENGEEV", "assay": "Ricerca Selectivity Panel, adrenergic α1A", "assay_type": "binding"}, "[9]": {"target": "adrenergic α1B receptor (Rattus norvegicus, UniProt P15823)", "sequence (P15823 whole entry)": "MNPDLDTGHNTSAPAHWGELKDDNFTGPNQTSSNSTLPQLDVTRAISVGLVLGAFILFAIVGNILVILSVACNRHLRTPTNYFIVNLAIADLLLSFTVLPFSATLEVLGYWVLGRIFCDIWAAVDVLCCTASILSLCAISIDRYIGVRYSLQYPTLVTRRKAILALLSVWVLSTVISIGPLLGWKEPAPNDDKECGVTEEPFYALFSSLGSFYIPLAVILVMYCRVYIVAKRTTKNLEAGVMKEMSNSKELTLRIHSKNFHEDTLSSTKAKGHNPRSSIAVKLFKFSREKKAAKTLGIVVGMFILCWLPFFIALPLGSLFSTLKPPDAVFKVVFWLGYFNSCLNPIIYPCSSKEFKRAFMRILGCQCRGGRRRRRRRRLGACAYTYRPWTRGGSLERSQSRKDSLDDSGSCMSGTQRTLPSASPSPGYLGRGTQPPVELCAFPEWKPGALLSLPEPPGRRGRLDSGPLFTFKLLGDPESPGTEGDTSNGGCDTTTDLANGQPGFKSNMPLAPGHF", "assay": "Ricerca Selectivity Panel, adrenergic α1B", "assay_type": "binding"}, "[10]": {"tested_on": "45 targets, including 36 GPCRs", "assay": "NIMH Psychoactive Drug Screen Program Selectivity Panel", "assay_type": "binding", "details": "at 1 μM"}, "[11]": {"target": "M1 (Homo sapiens, UniProt P11229)", "assay": "M1 functional assay", "assay_type": "cell-based"}, "[12]": {"target": "M2 (Homo sapiens, UniProt P08172)", "assay": "M2 functional assay", "assay_type": "cell-based"}, "[13]": {"tested_on": "M1, M2 and M4", "assay": "M1, M2 and M4 functional assays", "assay_type": "cell-based"}, "[14]": {"tested_on": "panel of 24 kinases", "assay": "Kinase selectivity panel", "assay_type": "biochemical", "details": "at 1 μM; 24 kinases"}, "[15]": {"assay": "Solution stability by 1H NMR and LC-MS", "assay_type": "physicochemical", "details": "10 mM in deuterated DMSO and deuterated H2O (90:10), room temperature, 4 weeks"}, "[16]": {"tested_on": "H3K9me2 levels in MDA-MB-231 cells", "assay": "H3K9me2 in-cell western, MDA-MB-231", "assay_type": "cell-based, human"}, "[17]": {"tested_on": "H3K9me2 levels in PC3 cells", "assay": "H3K9me2 in-cell western, PC3", "assay_type": "cell-based", "details": "Homo sapiens, PC-3, read-out: IC50 for reduction of H3K9me2 levels"}, "[18]": {"tested_on": "H3K9me2 levels in 22RV1 cells", "assay": "H3K9me2 in-cell western, 22RV1", "assay_type": "cell-based", "details": "Homo sapiens, 22Rv1, read-out: IC50 for reduction of H3K9me2 levels"}, "[19]": {"tested_on": "H3K9me2 levels in breast, prostate, colon carcinomas and normal fibroblast cells", "assay": "H3K9me2 in-cell western, tumor and normal cell lines", "assay_type": "cell-based, human"}, "[20]": {"tested_on": "MDA-MB-231 cells", "assay": "Clonogenicity assay, MDA-MB-231", "assay_type": "cell-based, human"}, "[21]": {"tested_on": "H3K9me2 levels in MCF7 cells", "assay": "H3K9me2 inhibition, MCF7", "assay_type": "cell-based", "details": "Homo sapiens, MCF7, read-out: IC90 for H3K9me2 inhibition"}, "[22]": {"tested_on": "HSC1-EF1α-EGFP-Puromycin retrovirus in J1 mES cells", "assay": "Reactivation of silent EGFP retrovirus vector, flow cytometry", "assay_type": "cell-based, mouse"}, "[23]": {"tested_on": "J1 mES cells", "assay": "SSEA1 pluripotency marker immunostaining, flow cytometry", "assay_type": "cell-based, mouse", "details": "100 nM"}, "[24]": {"tested_on": "MAGEA2 and DUB1 genes in J1 mES cells", "assay": "mRNA levels of G9a-regulated endogenous genes", "assay_type": "cell-based, mouse", "details": "day 10; versus untreated or UNC0737-treated cells"}, "[25]": {"tested_on": "H3K9me2 at EGFP provirus and MAGEA2 promoter in mES cells", "assay": "ChIP of H3K9me2 in mES cells", "assay_type": "cell-based, mouse", "details": "500 nM for 3 or 7 d"}}, "note": "Read-outs that look alike come from different tables or passages of the source.", "data": [{"compound": "COc1cc2c(NC3CCN(C(C)C)CC3)nc(C3CCCCC3)nc2cc1OCCCN1CCCC1", "note": "[UNC0638]", "values": [{"measurement": "IC50", "setting": "[1]", "result": "> 10000", "unit": "nM"}, {"measurement": "IC50", "setting": "[1]; SAHH-coupled assay", "result": "inactive"}, {"measurement": "IC50", "setting": "[2]", "result": "> 10000", "unit": "nM"}, {"measurement": "IC50", "setting": "[2]; SAHH-coupled assay", "result": "inactive"}, {"measurement": "IC50", "setting": "[3]", "result": "> 10000", "unit": "nM"}, {"measurement": "IC50", "setting": "[3]; assay results from BPS Bioscience", "result": "inactive"}, {"measurement": "IC50", "setting": "[4]", "result": "> 10000", "unit": "nM"}, {"measurement": "IC50", "setting": "[4]; SAHH-coupled assay", "result": "inactive"}, {"measurement": "IC50", "setting": "[5]", "result": 4500, "unit": "nM"}, {"measurement": "inhibition", "setting": "[6]", "result": "< 30", "unit": "%"}, {"measurement": "inhibition at 1 µM", "setting": "[7]", "result": 64, "unit": "%"}, {"measurement": "inhibition at 1 µM", "setting": "[8]", "result": 90, "unit": "%"}, {"measurement": "inhibition at 1 µM", "setting": "[9]", "result": 69, "unit": "%"}, {"measurement": "inhibition", "setting": "[10]; against 6 targets in the panel", "result": "> 50", "unit": "%"}, {"measurement": "inhibition", "setting": "[10]; against 39 targets in the panel", "result": "< 50", "unit": "%"}, {"measurement": "IC50", "setting": "[11]", "result": "> 10000", "unit": "nM"}, {"measurement": "IC50", "setting": "[12]", "result": "480 ± 10", "unit": "nM"}, {"measurement": "agonist activity", "setting": "[13]", "result": "no agonist activity"}, {"measurement": "inhibition", "setting": "[14]", "result": "< 10", "unit": "%"}, {"measurement": "stability in solution", "setting": "[15]", "result": "stable"}, {"measurement": "IC90", "setting": "[16]; Homo sapiens, MDA-MB-231, read-out: IC90 for reduction of H3K9me2 levels", "result": 250, "unit": "nM"}, {"measurement": "cellular H3K9me2 levels after 4 d", "setting": "[16]; MDA-MB-231 cells, 250 or 500 nM", "result": "equal or very close to those of G9a and GLP knockdown cells"}, {"measurement": "IC50", "setting": "[16]; read-out: IC50 for reduction of H3K9me2 levels, MDA-MB-231 cells, 48 h exposure, in-cell western", "result": 80, "unit": "nM"}, {"measurement": "IC50", "setting": "[17]", "result": 59, "unit": "nM"}, {"measurement": "IC50", "setting": "[18]", "result": 48, "unit": "nM"}, {"measurement": "IC50", "setting": "[19]; Homo sapiens, Fibroblast, read-out: potency in reducing H3K9me2 levels", "result": "48 to 238", "unit": "nM"}, {"measurement": "reduction of H3K9me2 levels", "setting": "[19]; at 250 nM, variety of cell lines", "result": "60–80%"}, {"measurement": "clonogenicity", "setting": "[20]", "result": "much less effect"}, {"measurement": "IC90", "setting": "[21]", "result": 320, "unit": "nM"}, {"measurement": "EGFP+ cells, maximal level", "setting": "[22]; day 10, UNC0638 100, 250 or 500 nM, untreated 36%", "result": 63, "unit": "%"}, {"measurement": "EGFP+ cells", "setting": "[22]; day 12", "result": 75, "unit": "%"}, {"measurement": "SSEA1+ cells", "setting": "[23]", "result": 97, "unit": "%"}, {"measurement": "expression of DUB1 and MAGEA2 genes", "setting": "[24]", "result": "more highly expressed"}, {"measurement": "H3K9me2 at EGFP provirus and MAGEA2 promoter (ChIP)", "setting": "[25]", "result": "decreased H3K9me2 at both targets by day 3"}]}]}
